Tests used:
[1] = molecular target: T1, Dopamine beta-hydroxylase (Bos taurus) (UniProt P15101); experiment: Inhibitor dissociation constant vs. tyramine substrate against Dopamine beta hydroxylase at pH 6.0
T1 sequence (whole entry): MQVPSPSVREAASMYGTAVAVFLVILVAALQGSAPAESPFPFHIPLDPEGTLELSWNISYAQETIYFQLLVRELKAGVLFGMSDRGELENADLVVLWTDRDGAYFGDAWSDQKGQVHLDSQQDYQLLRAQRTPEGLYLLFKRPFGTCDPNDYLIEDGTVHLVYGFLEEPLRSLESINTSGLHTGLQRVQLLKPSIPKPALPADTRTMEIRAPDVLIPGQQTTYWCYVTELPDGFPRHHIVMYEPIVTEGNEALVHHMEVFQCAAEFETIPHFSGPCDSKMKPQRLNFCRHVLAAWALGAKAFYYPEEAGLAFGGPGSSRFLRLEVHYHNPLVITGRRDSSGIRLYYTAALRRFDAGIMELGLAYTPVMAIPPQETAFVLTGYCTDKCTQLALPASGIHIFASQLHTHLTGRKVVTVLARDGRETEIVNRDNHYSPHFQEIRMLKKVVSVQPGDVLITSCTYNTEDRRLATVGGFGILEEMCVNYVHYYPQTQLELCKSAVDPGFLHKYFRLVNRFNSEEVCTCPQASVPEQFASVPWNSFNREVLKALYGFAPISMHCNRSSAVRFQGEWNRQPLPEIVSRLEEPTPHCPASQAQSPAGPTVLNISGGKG
Summary of the method: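 Purified homogeneous DBH, specific activity 25-42 units/mg, assayed at pH 6.0 with tyramine as the varied substrate. Kis taken as slope inhibition constant from Cleland COMP/NONCOMP fits; mean ± SEM.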

[2] = molecular target: T1, Dopamine beta-hydroxylase (Bos taurus); experiment: Percent inhibition against bovine Dopamine beta hydroxylase (DBH) at 10E-4 M
Summary of the method: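 DBH activity measured in the presence of 10^-4 M compound; result expressed as percent inhibition.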

[3] = molecular target: T2, Dopamine beta-hydroxylase (Bos taurus, UniProt P15101)
T2 sequence (P15101 whole entry): T1 sequence (whole entry)

[4] = molecular target: T2, Dopamine beta-hydroxylase; remark: listed apart in the source
[5] = molecular target: T1, Dopamine beta-hydroxylase (Bos taurus); experiment: Inhibitor dissociation constant vs. tyramine substrate against Dopamine beta hydroxylase at pH 6.6
Summary of the method: (§1)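 Homogeneous purified DBH with specific activity 25-42 units/mg, with tyramine as the varied substrate. The pH 4.5 condition is predominantly ordered: phenethylamine binds before oxygen. The pH 6.6 condition is random. Kis is from standard competitive/noncompetitive kinetic fits, reported as mean ± SEM.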

[6] = molecular target: T2, Dopamine beta-hydroxylase; experiment: Inhibitory Concentration against bovine Dopamine beta hydroxylase (DBH); Range is between (0.060-0.0877).
[7] = Partition coefficient (logP); type: physicochemical; conditions: octanol/water
Summary of the method: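 Octanol/pH 7.4 phosphate buffer partitioning at four concentrations, with UV assay of each phase. D taken at infinite dilution by linear regression. pKa by titration in 2:1 MeOH-H2O.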

[8] = molecular target: T1, Dopamine beta-hydroxylase (Bos taurus); experiment: Inhibitor dissociation constant vs. tyramine substrate against Dopamine beta hydroxylase at pH 4.5.; summary of the method: as §1
Rattus norvegicus [9] = experiment: Change in DA/NE (Dopamine/Norepinephrine) ratio after oral dosing (50 mg/kg); type: functional
Summary of the method: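 Adult male Okamoto-Aoki SHR given vehicle (5% PEG 400, 1% methocel) or suspended drug orally, two doses 18 h apart. Mesenteric arteries taken 2 h after second dose and homogenized in 0.4 M HClO4 with Na2S2O5 and EDTA at 0 °C. Supernatant incubated 60 min at 37 °C with rat liver COMT and [methyl-3H]-S-adenosylmethionine, pH 9.6 Tris; DA and NE measured.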

Rattus norvegicus [10] = experiment: Mean arterial blood pressure at 4 hr post drug at ip dose of 50 mg/kg for the indicated number of SHR (spontaneous hypertensive rats) relative to blood pressure before dosing; type: functional; conditions: route intraperitoneal
Summary of the method: (§2)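 Male Okamoto-Aoki SHR, 16–18 weeks, 275-310 g. Femoral artery cannulated under methohexital (10 mg/kg iv), with 2 h recovery, unrestrained. Drug given ip in 20% DMF or po as suspension in 5% PEG 400/1% methocel. BP recorded every 0.5 h for 5–6 h. Mean arterial BP change at 4 h versus predose; mean ± SEM, n rats; vehicle controls run in parallel.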

[11] = molecular target: T2, Dopamine beta-hydroxylase; experiment: Inhibitory Concentration against bovine Dopamine beta hydroxylase (DBH); Range is between (56-72).
[12] = molecular target: T2, Dopamine beta-hydroxylase; remark: listed apart in the source
[13] = molecular target: T2, Dopamine beta-hydroxylase; remark: listed apart in the source
[14] = molecular target: T2, Dopamine beta-hydroxylase; remark: listed apart in the source
[15] = molecular target: T2, Dopamine beta-hydroxylase; remark: listed apart in the source
[16] = molecular target: T2, Dopamine beta-hydroxylase; remark: listed apart in the source
[17] = molecular target: T2, Dopamine beta-hydroxylase; remark: listed apart in the source
[18] = molecular target: T2, Dopamine beta-hydroxylase; experiment: Inhibitory Concentration against bovine Dopamine beta hydroxylase (DBH); Range is between (36-102)
[19] = molecular target: T2, Dopamine beta-hydroxylase; remark: listed apart in the source
[20] = molecular target: T2, Dopamine beta-hydroxylase; experiment: Inhibitory Concentration against bovine Dopamine beta hydroxylase (DBH); Range is between (1.7-2.4)
[21] = molecular target: T2, Dopamine beta-hydroxylase; experiment: Inhibitory Concentration against bovine Dopamine beta hydroxylase (DBH); Range is between (10-14).
[22] = molecular target: T2, Dopamine beta-hydroxylase; remark: listed apart in the source
Rattus norvegicus [23] = experiment: Mean arterial blood pressure at 4 hr post drug at ip dose of 100 mg/kg for the indicated number of SHR (spontaneous hypertensive rats) relative to blood pressure before dosing; type: functional; conditions: route intraperitoneal; summary of the method: as §2
[24] = molecular target: T2, Dopamine beta-hydroxylase; remark: listed apart in the source
[25] = molecular target: T2, Dopamine beta-hydroxylase; experiment: Inhibitory Concentration against bovine Dopamine beta hydroxylase (DBH); Range is between (4.9-6.5)
[26] = molecular target: T2, Dopamine beta-hydroxylase; remark: listed apart in the source
[27] = molecular target: T2, Dopamine beta-hydroxylase; experiment: […] against bovine Dopamine beta hydroxylase […]; Range is between (1.8-2.6).
[28] = molecular target: T2, Dopamine beta-hydroxylase; experiment: Inhibitory Concentration against bovine Dopamine beta hydroxylase (DBH); Range is between (7-38).
[29] = molecular target: T2, Dopamine beta-hydroxylase; remark: listed apart in the source
[30] = molecular target: T2, Dopamine beta-hydroxylase; remark: listed apart in the source
[31] = molecular target: T2, Dopamine beta-hydroxylase; remark: listed apart in the source
[32] = molecular target: T2, Dopamine beta-hydroxylase; experiment: Inhibitory Concentration against bovine Dopamine beta hydroxylase (DBH); Range is between (23-41).
[33] = molecular target: T2, Dopamine beta-hydroxylase; experiment: […] against bovine Dopamine beta hydroxylase […]; Range is between (4.2-5.3).
[34] = molecular target: T2, Dopamine beta-hydroxylase; remark: listed apart in the source
[35] = molecular target: T2, Dopamine beta-hydroxylase; remark: listed apart in the source
[36] = molecular target: T2, Dopamine beta-hydroxylase; experiment: Inhibitory Concentration against bovine Dopamine beta hydroxylase (DBH); Range is between (21-37).
[37] = molecular target: T2, Dopamine beta-hydroxylase; remark: listed apart in the source
Rattus norvegicus [38] = experiment: Mean arterial blood pressure at 4 hr post drug at po dose of 50 mg/kg for the indicated number of SHR (spontaneous hypertensive rats) relative to blood pressure before dosing (expt. no. 13); type: functional; conditions: dose 100 mg/kg, in the assay text read “100 mg/kg” for “50 mg/kg”; summary of the method: as §2
Rattus norvegicus [39] = experiment: Mean arterial blood pressure at 4 hr post drug at po dose of 50 mg/kg for the indicated number of SHR (spontaneous hypertensive rats) relative to blood pressure before dosing (expt. no. 12); type: functional; summary of the method: as §2
[40] = molecular target: T2, Dopamine beta-hydroxylase; remark: listed apart in the source

FC(F)(F)c1ccc(Cn2cc[nH]c2=S)cc1
Kis [1]: 9.04 µM
inhibition [2]: 25%

S=c1[nH]ccn1Cc1c(Cl)cccc1Cl
inhibition [2]: 7%

COc1cccc(OC)c1Cn1cc[nH]c1=S
inhibition [2]: 10%

COc1ccc(Cn2ccnc2S)cc1S(N)(=O)=O
inhibition [2]: 7%

Oc1ccc(Cn2cc[nH]c2=S)cc1C(F)(F)F
IC50 [3]: 121 µM

Fc1ccc(Cn2cc[nH]c2=S)cc1
IC50 [4]: 47 µM

Oc1c(F)cc(Cn2cc[nH]c2=S)cc1F
Kis [5]: 0.039 µM
IC50 [6]: 0.074 µM
logP [7]: 1.08
Kis [8]: 0.0057 µM
Increase (Rattus norvegicus [9]): 165%
Decrease (Rattus norvegicus [10]): 36 mmHg

Oc1c(F)c(F)c(Cn2cc[nH]c2=S)c(F)c1F
IC50 [11]: 62 µM

S=c1[nH]ccn1Cc1cccc(Cl)c1Cl
IC50 [12]: 52 µM

S=c1[nH]ccn1Cc1ccccc1
Kis [1]: 0.83 µM

O=[N+]([O-])c1ccc(Cn2cc[nH]c2=S)cc1
IC50 [13]: 53 µM

OCc1ccc(Cn2ccnc2S)cc1
inhibition [2]: 6%

COc1ccc(Cn2cc[nH]c2=S)cc1[N+](=O)[O-]
IC50 [14]: 359 µM

COc1cc(Cl)c(Cn2cc[nH]c2=S)c(Cl)c1
inhibition [2]: 32%

S=c1[nH]ccn1Cc1ccccc1Cl
inhibition [2]: 14%

S=c1[nH]ccn1Cc1ccc(Cl)cc1
IC50 [15]: 96 µM

COc1ccc(Cn2cc[nH]c2=S)cc1C
inhibition [2]: 72%

COc1cccc(Cn2cc[nH]c2=S)c1
IC50 [16]: 157 µM

Cc1ccc(Cn2cc[nH]c2=S)cc1
Kis [1]: 9.77 µM
inhibition [2]: 34%

Oc1ccccc1Cn1cc[nH]c1=S
IC50 [17]: 580 µM

Oc1cc(Cl)c(Cn2cc[nH]c2=S)c(Cl)c1
IC50 [18]: 75 µM

S=c1[nH]ccn1Cc1c(Cl)cc(Cl)cc1Cl
IC50 [19]: 102 µM

Oc1ccc(Cn2cc[nH]c2=S)cc1Cl
IC50 [20]: 2 µM

S=c1[nH]ccn1Cc1cccc(Cl)c1
IC50 [21]: 12 µM

Oc1c(Cl)cc(Cn2cc[nH]c2=S)cc1Cl
IC50 [22]: 0.68 µM
Increase (Rattus norvegicus [9]): 12%
Decrease (Rattus norvegicus [23]): 28 mmHg

Oc1ccc(Cn2cc[nH]c2=S)cc1O
IC50 [24]: 2.2 µM

O=C(O)c1ccc(Cn2ccnc2S)cc1
inhibition [2]: 1%

Cc1ccccc1Cn1cc[nH]c1=S
inhibition [2]: 15%

Fc1cccc(Cn2cc[nH]c2=S)c1
logP [7]: 1.7
Kis [8]: 0.108 µM
IC50 [25]: 5.6 µM
Increase (Rattus norvegicus [9]): 364%

Cc1cc(Cn2cc[nH]c2=S)ccc1O
IC50 [26]: 49 µM

S=c1[nH]ccn1CCCc1cc(Cl)cc(Cl)c1
IC50 [27]: 2.1 µM

COc1ccccc1Cn1cc[nH]c1=S
inhibition [2]: 68%

Cc1cccc(C)c1Cn1cc[nH]c1=S
inhibition [2]: 5%

S=c1[nH]ccn1Cc1ccc(Cl)cc1Cl
IC50 [28]: 17 µM

S=c1[nH]ccn1Cc1cc(Cl)cc(Cl)c1
IC50 [29]: 2.4 µM
logP [7]: 1.78
Increase (Rattus norvegicus [9]): 197%

COc1c(F)cc(Cn2cc[nH]c2=S)cc1F
IC50 [30]: 36 µM

COc1c(Cl)cc(Cn2cc[nH]c2=S)cc1Cl
IC50 [31]: 47 µM

O=[N+]([O-])c1cc(Cn2cc[nH]c2=S)ccc1O
IC50 [32]: 31 µM

Fc1cc(F)cc(CCCn2cc[nH]c2=S)c1
IC50 [33]: 4.7 µM

Oc1ccc(Cn2cc[nH]c2=S)cc1
logP [7]: 1.02
Increase (Rattus norvegicus [9]): 92%
Decrease (Rattus norvegicus [10]): 22 mmHg

COc1ccc(Cn2cc[nH]c2=S)cc1F
inhibition [2]: 67%

Oc1ccc(Cn2cc[nH]c2=S)cc1F
logP [7]: 1.12
Increase (Rattus norvegicus [9]): 78%
Decrease (Rattus norvegicus [23]): 32 mmHg
IC50 [34]: 1.5 µM

COc1ccc(Cn2cc[nH]c2=S)cc1Br
inhibition [2]: 60%

S=c1[nH]ccn1Cc1cc(Cl)ccc1Cl
IC50 [35]: 97 µM

S=c1[nH]ccn1Cc1ccc(Br)cc1
Kis [1]: 3.42 µM
inhibition [2]: 43%

COc1ccc(Cn2cc[nH]c2=S)cc1OC
inhibition [2]: 15%

COc1ccc(Cn2cc[nH]c2=S)cc1C(F)(F)F
inhibition [2]: 29%

S=c1[nH]ccn1Cc1ccc(Cl)c(Cl)c1
IC50 [36]: 28 µM

Oc1cccc(Cn2cc[nH]c2=S)c1
IC50 [37]: 148 µM

Fc1cc(F)cc(Cn2cc[nH]c2=S)c1
Decrease (Rattus norvegicus [38]): 28 mmHg
logP [7]: 1.98
Decrease (Rattus norvegicus [39]): 22 mmHg
Kis [8]: 0.041 µM
Increase (Rattus norvegicus [9]): 407%
Decrease (Rattus norvegicus [10]): 50 mmHg

Oc1ccc(Cn2cc[nH]c2=S)cc1Br
IC50 [40]: 12 µM

Reference: ChEMBL document CHEMBL1123691, “Multisubstrate inhibitors of dopamine beta-hydroxylase. 2. Structure-activity relationships at the phenethylamine binding site” (J Med Chem, 1987)
